In the M2OR odorant receptor database:
Where a chain is given by its changes, count along the chain named.

What was measured:
Conditions in all cases: stereoisomer not certain
O1440 = system: T1, O1440
T1 sequence (whole entry): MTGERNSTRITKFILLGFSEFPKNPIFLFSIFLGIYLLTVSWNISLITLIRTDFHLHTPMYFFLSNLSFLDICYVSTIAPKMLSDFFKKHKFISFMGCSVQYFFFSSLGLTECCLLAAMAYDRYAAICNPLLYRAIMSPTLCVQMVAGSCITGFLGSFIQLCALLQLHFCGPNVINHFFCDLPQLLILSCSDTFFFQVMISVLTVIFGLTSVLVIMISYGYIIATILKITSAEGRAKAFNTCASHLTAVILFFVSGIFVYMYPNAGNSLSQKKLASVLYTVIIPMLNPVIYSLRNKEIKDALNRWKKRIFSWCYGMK
Procedure, shortened: (§1)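 Transient luciferase assays in mammalian cell lines were common, though methods varied by source. The values come from published papers and their supplementary material, with extra details from the original authors when needed. Responsive refers to a measured signal the original authors judged statistically different from baseline, and non-responsive (inactive) to the remainder.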

O14A2 I133V = system: T2, O14A2 I133V
T2 sequence (whole entry): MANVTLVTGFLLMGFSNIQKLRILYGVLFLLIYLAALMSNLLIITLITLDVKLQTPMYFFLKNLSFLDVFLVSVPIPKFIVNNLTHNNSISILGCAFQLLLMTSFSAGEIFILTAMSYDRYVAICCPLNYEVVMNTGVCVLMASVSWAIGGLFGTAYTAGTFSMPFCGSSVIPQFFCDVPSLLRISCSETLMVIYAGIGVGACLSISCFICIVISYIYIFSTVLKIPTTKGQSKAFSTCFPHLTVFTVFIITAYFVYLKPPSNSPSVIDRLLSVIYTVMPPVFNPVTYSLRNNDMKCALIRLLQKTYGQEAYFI
Procedure, shortened: as §1

O14CZ = system: T3, O14CZ
T3 sequence (whole entry): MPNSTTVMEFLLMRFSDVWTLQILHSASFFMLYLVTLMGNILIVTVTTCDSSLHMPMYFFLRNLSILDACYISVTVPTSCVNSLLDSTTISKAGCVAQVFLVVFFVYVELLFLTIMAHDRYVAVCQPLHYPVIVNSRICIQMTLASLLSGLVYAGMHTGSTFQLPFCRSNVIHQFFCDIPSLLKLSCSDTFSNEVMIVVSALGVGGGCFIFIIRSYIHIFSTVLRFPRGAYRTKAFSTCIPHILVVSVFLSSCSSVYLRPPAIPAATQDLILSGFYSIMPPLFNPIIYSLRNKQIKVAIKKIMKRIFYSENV
Procedure, shortened: as §1

O14I1 V36A D50N Y216C = system: T4, O14I1 V36A D50N Y216C
T4 sequence (whole entry): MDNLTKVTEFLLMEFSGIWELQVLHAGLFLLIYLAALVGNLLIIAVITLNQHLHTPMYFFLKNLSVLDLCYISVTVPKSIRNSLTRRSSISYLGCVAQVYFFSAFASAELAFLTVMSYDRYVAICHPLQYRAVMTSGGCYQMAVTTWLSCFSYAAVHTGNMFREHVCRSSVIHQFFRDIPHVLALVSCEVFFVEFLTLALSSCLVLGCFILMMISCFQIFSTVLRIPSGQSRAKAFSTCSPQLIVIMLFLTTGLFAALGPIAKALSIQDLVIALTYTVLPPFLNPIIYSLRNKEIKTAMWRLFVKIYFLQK
Procedure, shortened: as §1

O14J1 N3Y = system: T5, O14J1 N3Y
T5 sequence (whole entry): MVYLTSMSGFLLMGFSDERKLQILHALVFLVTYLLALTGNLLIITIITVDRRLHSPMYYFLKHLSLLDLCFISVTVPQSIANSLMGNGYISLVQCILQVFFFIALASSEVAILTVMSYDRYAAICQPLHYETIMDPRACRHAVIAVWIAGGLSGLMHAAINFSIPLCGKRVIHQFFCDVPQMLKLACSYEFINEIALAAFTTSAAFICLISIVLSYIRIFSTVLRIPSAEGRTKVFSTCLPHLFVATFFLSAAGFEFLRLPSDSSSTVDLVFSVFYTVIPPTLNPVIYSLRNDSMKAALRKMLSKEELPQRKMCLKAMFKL
Procedure, shortened: as §1

O14K1 D119Y = system: T6, O14K1 D119Y
T6 sequence (whole entry): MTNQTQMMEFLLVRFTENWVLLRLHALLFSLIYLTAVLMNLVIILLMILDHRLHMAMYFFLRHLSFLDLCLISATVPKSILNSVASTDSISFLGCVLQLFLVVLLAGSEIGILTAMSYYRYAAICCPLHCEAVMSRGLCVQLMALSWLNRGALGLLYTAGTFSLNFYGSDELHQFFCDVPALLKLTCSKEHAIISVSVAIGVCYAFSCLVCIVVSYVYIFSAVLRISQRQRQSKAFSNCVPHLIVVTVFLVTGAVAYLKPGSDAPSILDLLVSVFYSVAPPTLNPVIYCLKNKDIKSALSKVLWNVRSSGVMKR
Procedure, shortened: as §1

O2A25 = system: T7, O2A25
T7 sequence (whole entry): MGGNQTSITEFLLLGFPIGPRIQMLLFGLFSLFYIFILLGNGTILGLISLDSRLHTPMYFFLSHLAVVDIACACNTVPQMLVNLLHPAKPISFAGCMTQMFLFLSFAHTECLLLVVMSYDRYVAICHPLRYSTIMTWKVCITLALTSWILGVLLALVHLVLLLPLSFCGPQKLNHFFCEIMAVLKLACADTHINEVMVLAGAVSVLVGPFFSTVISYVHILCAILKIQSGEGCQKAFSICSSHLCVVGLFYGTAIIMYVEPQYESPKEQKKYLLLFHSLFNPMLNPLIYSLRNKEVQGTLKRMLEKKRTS
Procedure, shortened: as §1

O2AE1 = system: T8, O2AE1
T8 sequence (whole entry): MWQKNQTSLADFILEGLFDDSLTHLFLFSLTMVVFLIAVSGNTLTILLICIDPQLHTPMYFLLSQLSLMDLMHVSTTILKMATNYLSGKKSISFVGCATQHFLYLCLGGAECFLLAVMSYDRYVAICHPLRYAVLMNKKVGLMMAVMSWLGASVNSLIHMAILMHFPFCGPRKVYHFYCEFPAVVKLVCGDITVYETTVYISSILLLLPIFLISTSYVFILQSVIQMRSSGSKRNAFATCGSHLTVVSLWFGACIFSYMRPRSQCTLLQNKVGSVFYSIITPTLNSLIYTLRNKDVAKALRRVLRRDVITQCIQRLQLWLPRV
Procedure, shortened: as §1

O2AJ1 = system: T9, O2AJ1
T9 sequence (whole entry): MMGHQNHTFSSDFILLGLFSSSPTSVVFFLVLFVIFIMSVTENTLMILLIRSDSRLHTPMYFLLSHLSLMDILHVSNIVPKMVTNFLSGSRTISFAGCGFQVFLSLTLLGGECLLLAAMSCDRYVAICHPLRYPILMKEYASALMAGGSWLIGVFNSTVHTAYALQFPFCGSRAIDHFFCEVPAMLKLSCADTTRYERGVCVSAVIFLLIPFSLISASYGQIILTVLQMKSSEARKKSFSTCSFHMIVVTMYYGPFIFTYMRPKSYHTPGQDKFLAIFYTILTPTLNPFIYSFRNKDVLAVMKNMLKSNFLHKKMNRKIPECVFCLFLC
Procedure, shortened: as §1

O2AK2 S99N = system: T10, O2AK2 S99N
T10 sequence (whole entry): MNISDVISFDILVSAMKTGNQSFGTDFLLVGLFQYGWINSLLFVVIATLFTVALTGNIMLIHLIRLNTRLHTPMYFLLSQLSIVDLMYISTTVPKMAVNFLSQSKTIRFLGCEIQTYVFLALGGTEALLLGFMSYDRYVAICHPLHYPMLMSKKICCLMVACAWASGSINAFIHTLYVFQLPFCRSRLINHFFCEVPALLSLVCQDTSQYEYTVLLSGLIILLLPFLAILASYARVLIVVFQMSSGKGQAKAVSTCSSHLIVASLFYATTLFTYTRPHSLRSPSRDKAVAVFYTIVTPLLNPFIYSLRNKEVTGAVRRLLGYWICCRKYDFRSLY
Procedure, shortened: as §1

O2T11 = system: T11, O2T11
T11 sequence (whole entry): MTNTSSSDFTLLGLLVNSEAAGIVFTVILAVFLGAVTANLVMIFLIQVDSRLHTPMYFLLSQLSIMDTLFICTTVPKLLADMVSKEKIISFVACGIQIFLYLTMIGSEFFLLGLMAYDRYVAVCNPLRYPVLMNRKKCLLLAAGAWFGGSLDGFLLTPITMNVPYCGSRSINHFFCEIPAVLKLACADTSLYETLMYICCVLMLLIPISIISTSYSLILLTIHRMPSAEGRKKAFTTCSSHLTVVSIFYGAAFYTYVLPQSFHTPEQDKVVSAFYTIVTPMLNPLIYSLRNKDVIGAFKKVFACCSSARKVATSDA
Procedure, shortened: as §1

O2T27 L36V V134D = system: T12, O2T27 L36V V134D
T12 sequence (whole entry): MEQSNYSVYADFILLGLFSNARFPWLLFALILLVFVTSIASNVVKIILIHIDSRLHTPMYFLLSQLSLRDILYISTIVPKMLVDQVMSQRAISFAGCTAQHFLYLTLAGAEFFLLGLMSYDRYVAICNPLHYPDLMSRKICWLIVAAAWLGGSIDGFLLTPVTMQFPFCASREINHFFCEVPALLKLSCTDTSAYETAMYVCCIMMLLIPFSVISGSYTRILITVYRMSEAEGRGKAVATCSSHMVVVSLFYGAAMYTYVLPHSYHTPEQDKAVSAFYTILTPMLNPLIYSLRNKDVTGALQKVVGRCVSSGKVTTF
Procedure, shortened: as §1

O2T29 Q24R = system: T13, O2T29 Q24R
T13 sequence (whole entry): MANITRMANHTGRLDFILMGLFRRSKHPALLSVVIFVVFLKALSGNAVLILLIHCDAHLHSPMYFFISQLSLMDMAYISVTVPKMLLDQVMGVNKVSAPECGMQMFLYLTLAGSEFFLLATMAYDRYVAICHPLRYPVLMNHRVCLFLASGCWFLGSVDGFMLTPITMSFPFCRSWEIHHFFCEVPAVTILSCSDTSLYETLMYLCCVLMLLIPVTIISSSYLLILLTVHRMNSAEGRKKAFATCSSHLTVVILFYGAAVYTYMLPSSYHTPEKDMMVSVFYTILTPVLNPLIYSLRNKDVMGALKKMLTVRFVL
Procedure, shortened: as §1

O2T33 A169V = system: T14, O2T33 A169V
T14 sequence (whole entry): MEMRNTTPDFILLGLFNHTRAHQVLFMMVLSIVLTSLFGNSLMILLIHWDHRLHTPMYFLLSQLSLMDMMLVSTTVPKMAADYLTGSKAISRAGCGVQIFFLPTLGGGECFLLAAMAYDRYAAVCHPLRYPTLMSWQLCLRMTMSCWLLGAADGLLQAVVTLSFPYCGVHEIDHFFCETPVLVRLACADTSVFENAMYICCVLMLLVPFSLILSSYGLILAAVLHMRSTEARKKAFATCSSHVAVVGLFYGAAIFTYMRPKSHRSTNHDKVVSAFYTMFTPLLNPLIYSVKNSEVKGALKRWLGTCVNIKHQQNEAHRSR
Procedure, shortened: as §1

O2T33 G297E I309L = system: T15, O2T33 G297E I309L
T15 sequence (whole entry): T14 sequence (whole entry) with V169A, G297E, I309L
Procedure, shortened: as §1

O2T34 Q6P R267P = system: T16, O2T34 Q6P R267P
T16 sequence (whole entry): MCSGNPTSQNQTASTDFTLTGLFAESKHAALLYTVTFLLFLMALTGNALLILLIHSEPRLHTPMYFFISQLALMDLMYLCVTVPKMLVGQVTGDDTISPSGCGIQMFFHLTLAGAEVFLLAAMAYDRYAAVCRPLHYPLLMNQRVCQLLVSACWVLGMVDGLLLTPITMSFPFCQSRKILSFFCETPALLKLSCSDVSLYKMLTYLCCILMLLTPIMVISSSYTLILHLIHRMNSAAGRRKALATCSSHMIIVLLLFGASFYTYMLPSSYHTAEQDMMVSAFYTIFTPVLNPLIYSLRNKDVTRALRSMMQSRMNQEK
Procedure, shortened: as §1

O2T34 R267P = system: T17, O2T34 R267P
T17 sequence (whole entry): T16 sequence (whole entry) with P6Q
Procedure, shortened: as §1

O4A47 = system: T18, O4A47
T18 sequence (whole entry): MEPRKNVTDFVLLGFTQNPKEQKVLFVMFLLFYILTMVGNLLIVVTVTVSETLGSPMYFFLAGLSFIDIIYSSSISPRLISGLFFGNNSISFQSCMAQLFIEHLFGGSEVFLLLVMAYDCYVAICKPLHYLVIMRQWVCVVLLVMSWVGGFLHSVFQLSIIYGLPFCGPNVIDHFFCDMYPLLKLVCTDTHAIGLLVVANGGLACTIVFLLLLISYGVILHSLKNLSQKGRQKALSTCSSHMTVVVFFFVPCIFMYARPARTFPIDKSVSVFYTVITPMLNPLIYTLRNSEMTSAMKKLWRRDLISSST
Procedure, shortened: as §1

O4C46 S240F C252Y K288R = system: O4C46 S240F C252Y K288R
Procedure, shortened: as §1

O4F15 A272T = system: T19, O4F15 A272T
T19 sequence (whole entry): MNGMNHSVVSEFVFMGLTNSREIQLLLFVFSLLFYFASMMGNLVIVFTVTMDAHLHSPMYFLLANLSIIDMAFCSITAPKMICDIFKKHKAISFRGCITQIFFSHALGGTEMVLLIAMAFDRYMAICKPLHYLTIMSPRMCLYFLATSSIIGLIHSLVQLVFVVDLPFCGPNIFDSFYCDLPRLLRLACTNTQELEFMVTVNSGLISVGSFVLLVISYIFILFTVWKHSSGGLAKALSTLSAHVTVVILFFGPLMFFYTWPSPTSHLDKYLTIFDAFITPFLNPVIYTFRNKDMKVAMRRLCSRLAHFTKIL
Procedure, shortened: as §1

Measured: odorant receptor agonist call;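 also: active if original authors judged signal statistically different from baseline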

CCCCCCCC(=O)CCCCCCC
inactive: O1440

CC1=C(O)C(=O)C(C)O1 (stereo not given)
not listed: O1440
inactive: all other assays above
